Here are results for 167 variants from the RNAGym collection of RNA variant scans (doi:10.1126/science.aae0568).

B1: tRNA (parent)
chain: GUUCCGUUGGCGUAAUGGUAACGCGUCUCCCUCCUAAGGAGAAGACUGCGGGUUCGAGUCCCGUACGGAACG

This sample holds only a part of the variants without activity.

The variants in the data set derive from B1. Nature of the data set: yeast fitness relative to wild type (ratio to wild type); higher = fitter; tRNA-Arg(CCU), competitive growth, 37 C, YPD. In short, it runs like this:
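Changes in genotype frequencies gave Darwinian fitness relative to wild type. Frequencies were read by 100-nucleotide paired-end sequencing of gene amplicons before and after pooled Saccharomyces cerevisiae strains, carrying tRNA-Arg(CCU) gene variants at the native locus, were competed in YPD at 37°C for 24 hours in six replicates. A genotype was kept only with ≥ 100 starting reads, and estimates < 0.5 were set to 0.5.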
As to U8G A20U A36G, the yeast fitness was determined as 0.635.

As to G23C A45U A65C, the yeast fitness was at most 0.5.

C31U G41U: the yeast fitness stood at 1.03.

Regarding G10A G17C, the yeast fitness is 0.549.

Regarding G6C C22U C30A C49U G52C, the yeast fitness worked out at 0.683.

Turning to A21U C22G U59C, the yeast fitness was at most 0.5.

On to C11G A20U A45C, for which the yeast fitness is at most 0.5.

For the variant U19C G23A G38A, the yeast fitness was 0.634.

Take U13C C24U C34U: the yeast fitness is at most 0.5.

Take C34U G63A: the yeast fitness is 0.624.

As for C4U C5G C66U, the yeast fitness amounted to 0.564.

With C55A C62G, the yeast fitness is 0.543.

With A20U A36G G68A, the yeast fitness turned out to be 0.574.

As to U32G A36U, the yeast fitness was 0.697.

For the variant G17C C24A A45C G52A, the yeast fitness was at most 0.5.

As to U7C A21U C30U C33G A70U, the yeast fitness is at most 0.5.

A14C G52C A57C G63C: the yeast fitness was at most 0.5.

Consider U2C U13A U19C C55A A69C, for which the yeast fitness is at most 0.5.

Take C5A A40C: the yeast fitness was 0.727.

For U13A A57C, the yeast fitness is 0.604.

Take G18A U26C: the yeast fitness came to 0.648.

For C4G C33U C55A, the yeast fitness is at most 0.5.

With C24U A42U C61U, the yeast fitness stood at 0.641.

Turning to G18A A36G A42U, the yeast fitness came out at 0.691.

A42G C46U A65C: the yeast fitness worked out at 0.665.

Take A15U A45G C49G: the yeast fitness is at most 0.5.

With C5G A14U U16C G18C U32A G58A, the yeast fitness was 0.542.

As for C31U G44C U64C, the yeast fitness turned out to be 0.559.

In the case of G38A A42C U54C C62G A65C C66A, the yeast fitness was at most 0.5.

With G9A C11U C66U, the yeast fitness amounted to 0.779.

As to A14C G18A A20U, the yeast fitness is at most 0.5.

For A20G C60U, the yeast fitness came to 0.744.

U16A U28C U47C: the yeast fitness is 0.79.

For the variant A43C C49A A65C, the yeast fitness was at most 0.5.

With C11A G39C C62U, the yeast fitness is at most 0.5.

As to C4U G10C G48C C62A, the yeast fitness was at most 0.5.

Turning to A45U A65C, the yeast fitness turned out to be 0.801.

G6C C22U C24G C27U C29A C30U C31G A70C: the yeast fitness is at most 0.5.

Regarding U7G C22G G50A, the yeast fitness was 0.514.

Regarding C31G A36U G39A, the yeast fitness was at most 0.5.

As to C5U G10A A14C, the yeast fitness was 0.6.

Take A14U U64C A65G: the yeast fitness was found to be 0.567.

For C5A C62U, the yeast fitness was determined as 0.954.

As to U3G A43U C62U, the yeast fitness came out at 0.727.

On to C31U C60U G67A A69U, for which the yeast fitness was at most 0.5.

As to U2A C29U A37G, the yeast fitness is at most 0.5.

For C31U C62U G63A, the yeast fitness was determined as 0.617.

As to C24G C34G A36G U53A, the yeast fitness is at most 0.5.

With U16A C24U C30G U35A, the yeast fitness was 0.539.

Turning to C62U G63C U64C, the yeast fitness came out at 0.789.

Take U7C A20G C24U C49A G67C: the yeast fitness is at most 0.5.

On to U8C C11U G18A A20U C22G C31G, for which the yeast fitness is at most 0.5.

On to C4G C22U C30A C34U G38C, for which the yeast fitness was at most 0.5.

In the case of U7C U13C C31G C34U C55U G58A C61U, the yeast fitness was at most 0.5.

G39C C49G G50C: the yeast fitness is at most 0.5.

In the case of U2G C27U A45C, the yeast fitness was 0.657.

A15C U28C G48C G68U A69U: the yeast fitness is at most 0.5.

With G10C A42C, the yeast fitness was found to be 0.71.

With U3G U8A C31A G52A, the yeast fitness was at most 0.5.

Consider G12C A43G, for which the yeast fitness stood at 0.694.

With C4G U8C C22G A42C, the yeast fitness is at most 0.5.

C27G A42G C60A: the yeast fitness was at most 0.5.

For the variant U19C C27G C30U, the yeast fitness came to 0.55.

In the case of U54A C61G, the yeast fitness was determined as 0.63.

For the variant A21G U32C A65U G68A, the yeast fitness came to 0.63.

As for U32G U54A G67C, the yeast fitness is at most 0.5.

In the case of C11A C31A U32C G44C A65G, the yeast fitness is at most 0.5.

C5U C46A C55G C66U A69U: the yeast fitness was at most 0.5.

On to C4G C11A G17A A20G C27U A43U C49G, for which the yeast fitness is at most 0.5.

In the case of G12C U47A A70G, the yeast fitness was 0.554.

Turning to G23A C29G U32G C34G A36G C62U, the yeast fitness is at most 0.5.

With A20C U64A G67A, the yeast fitness is at most 0.5.

On to C24G C33G A36C A37C G41A A42C A65U, for which the yeast fitness was at most 0.5.

C29G C33G G41C G67C: the yeast fitness is at most 0.5.

On to C4A U16A A37G A69U, for which the yeast fitness is at most 0.5.

For the variant C24G G48A, the yeast fitness is 0.588.

For the variant C30U G44A G48C, the yeast fitness is at most 0.5.

Consider U3A A45U C46G G52A, for which the yeast fitness is 0.613.

C49A G51A C55A C60A: the yeast fitness was at most 0.5.

For C5U A40G G56A A69C, the yeast fitness was found to be 0.575.

For the variant C22U C24A A42G, the yeast fitness is at most 0.5.

As to G12C A15U C33U C49G G58A, the yeast fitness is at most 0.5.

Turning to C22G C31A A43G A69U, the yeast fitness is at most 0.5.

Take U13A C27U C55G: the yeast fitness was at most 0.5.

Regarding G6C U7A C29A G51C, the yeast fitness is at most 0.5.

Consider G17C C27U A65C, for which the yeast fitness was 0.54.

For the variant U7C C33A A40U A57C, the yeast fitness was 0.662.

For the variant U7A G17A C29U, the yeast fitness is at most 0.5.

U28C A40C G56C A65G: the yeast fitness was at most 0.5.

With A21C C27G C29A A65C, the yeast fitness is at most 0.5.

For U3A G48C U54C C55A, the yeast fitness was at most 0.5.

In the case of C5U C11U A37G C60G, the yeast fitness stood at 0.581.

As to C22U C24G U47C C61A, the yeast fitness was at most 0.5.

On to A40U G67U, for which the yeast fitness was 0.797.

In the case of U16A A21U C30A G38A C55A A65C, the yeast fitness was at most 0.5.

In the case of C22G U28C C29A A42C, the yeast fitness is at most 0.5.

U2A A14C C34A C49U C55U A69C: the yeast fitness is at most 0.5.

Consider C46G G48A G52A, for which the yeast fitness worked out at 0.913.

With C5G U47A G56U G58C, the yeast fitness is at most 0.5.

In the case of C11A U19A C29A U32A U54C C55G C60G A70U, the yeast fitness was at most 0.5.

In the case of U16C G58A U59C, the yeast fitness amounted to 0.555.

With C4A C5U C34U U64G, the yeast fitness amounted to 0.576.

On to C33A U54A, for which the yeast fitness is at most 0.5.

Consider G9C U13A U59A, for which the yeast fitness turned out to be 0.718.

As to G12C A20C G58C A70U, the yeast fitness was at most 0.5.

For A20U C22G G23A A43U G50A, the yeast fitness is at most 0.5.

For the variant U13A C27U, the yeast fitness was 0.984.

On to U3A C5U C31A A45C C46G G52C, for which the yeast fitness was at most 0.5.

For the variant U7A G23A A42G C62U, the yeast fitness was at most 0.5.

In the case of G10C C11U G67A, the yeast fitness is at most 0.5.

Consider C27U G52C, for which the yeast fitness was 0.7.

As for A42C U53A G68C, the yeast fitness is at most 0.5.

As to C22U C31G G38A U47A, the yeast fitness is at most 0.5.

Take C11U C22U C66U A70C: the yeast fitness was at most 0.5.

Turning to C24A A57U, the yeast fitness is 0.681.

Turning to G63U A69U, the yeast fitness is 0.83.

For the variant A15U U28G C33U, the yeast fitness was at most 0.5.

Take G17C U19A C49G A69G: the yeast fitness was at most 0.5.

On to U26A A36C, for which the yeast fitness was at most 0.5.

On to A43G A45G A70G, for which the yeast fitness came out at 0.532.

With U7A G52A, the yeast fitness turned out to be 0.582.

For C5U A21G A42C, the yeast fitness came to 0.761.

Regarding C22A C31G C46A C49U U54C G68A, the yeast fitness worked out at 0.581.

As for G9A A14G A20C A42C, the yeast fitness was at most 0.5.

Regarding C29U A36U C49U, the yeast fitness was at most 0.5.

Consider U3C U32A C46G C62A, for which the yeast fitness was at most 0.5.

With C24U G41A C62A A69U, the yeast fitness is at most 0.5.

C5A A65C: the yeast fitness stood at 0.839.

Consider C5U U7C A40C C66U, for which the yeast fitness was at most 0.5.

Regarding U7A G9C A14G G17C G48A, the yeast fitness was at most 0.5.

U8A C61A: the yeast fitness amounted to 0.753.

Take C4U U32A G50A G67A: the yeast fitness is at most 0.5.

Regarding A14G C34U C49A C60U, the yeast fitness is 0.512.

Take C22U U59C: the yeast fitness is 0.778.

Turning to U16A A42U, the yeast fitness was determined as 0.907.

In the case of C31U G63C G67C A69U, the yeast fitness came to 0.511.

G25C C31G G51C A65U: the yeast fitness was at most 0.5.

Take C11U G18C C31U: the yeast fitness was at most 0.5.

In the case of U8C G9A A42G G58U, the yeast fitness was at most 0.5.

Regarding A45U U47C, the yeast fitness was found to be 0.995.

Regarding A20G C46U A70U, the yeast fitness amounted to 0.878.

With C34G G51C, the yeast fitness is 0.609.

Consider G12A C27A C29U A36G, for which the yeast fitness is at most 0.5.

Regarding C5A G6C G10A A42C, the yeast fitness is at most 0.5.

In the case of C22U C49G U53A, the yeast fitness turned out to be 0.558.

In the case of U8C A14C C24G G68A, the yeast fitness is at most 0.5.

Regarding A43C C46A G48C G63A, the yeast fitness turned out to be 0.62.

Turning to U3G U59C, the yeast fitness came to 0.888.

Regarding U47A U53C, the yeast fitness came to 0.7.

For C4U C22G G67U, the yeast fitness stood at 0.638.

As for G12A C27A C30G, the yeast fitness turned out to be 0.626.

Turning to C4G U8C U59G, the yeast fitness is at most 0.5.

In the case of U7A U8C C29U, the yeast fitness is at most 0.5.

On to U7C C33U G67A, for which the yeast fitness was at most 0.5.

On to A14C C24U U35C C46G G52A C61A, for which the yeast fitness turned out to be 0.535.

As for G12U G39A C66G, the yeast fitness is at most 0.5.

Regarding G18A C22U C30U C33U A45C, the yeast fitness is at most 0.5.

With U19G C22G C34U C49U, the yeast fitness is at most 0.5.

As for U13C G44C G58C, the yeast fitness stood at 0.661.

As for G9C U53A C66U, the yeast fitness was at most 0.5.

Turning to C22U C30G A36U C46G, the yeast fitness is at most 0.5.

Regarding U32G U47A U64A A65C G67A, the yeast fitness came out at 0.6.

Take C55U C61A G68A: the yeast fitness was at most 0.5.

G39C A43U A69U: the yeast fitness was determined as 0.736.

A65G C66A: the yeast fitness stood at 0.716.

Consider A15C G17C C31G G50C C62G A70C, for which the yeast fitness is at most 0.5.

As for G10A A15C G25A C66U, the yeast fitness was 0.543.
